Our source for the inhibition, IC50 and Activity values is ChEMBL document CHEMBL4251598, “Development of novel bis-pyrazole derivatives as antitumor agents with potent apoptosis induction effects and DNA damage” (Eur J Med Chem, 2018).

In assay [1] the test system is SMMC-7721. The experiment in a line: Antiproliferative activity against human SMMC7721 cells assessed as inhibition of cell proliferation at 25 uM after 72 hrs by MTT assay relative to control. Type of assay: functional. The note with it: SMMC-7721, 72 h. A digest of the protocol: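 Cells in DMEM with 10% FBS, plated at 10^4 cells/mL, adhered overnight. Treated at 25 μM for 72 h. MTT added for the last 4 h, formazan dissolved in DMSO, A570 read. Inhibition expressed as percent of untreated. Mean + SD from three separate measurements.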

Assay [2] concerns SMMC-7721. Put plainly: Antiproliferative activity against human SMMC7721 cells after 72 hrs by MTT assay. The note with it: SMMC-7721, 72 h. The format is functional, cell-based. A digest of the protocol:
(§1)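 Cells in DMEM with 10% FBS, 10^4 cells/mL, adhered overnight at 37 °C, 5% CO2. Treated in triplicate with a range of concentrations for 72 h. MTT (5 mg/mL solution) added for the last 4 h, formazan dissolved in DMSO, absorbance read at 570 nm. IC50 calculated from percent inhibition. Mean ± SD of three independent experiments.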

Another assay relates to HCT-116. The experiment in a line: Antiproliferative activity against human HCT116 cells after 72 hrs by MTT assay. Type of assay: functional, cell-based. Particulars: HCT-116, 72 h. A digest of the protocol: as §1
For another assay, the system named is SGC-7901. Put plainly: Antiproliferative activity against human SGC7901 cells after 72 hrs by MTT assay. The format is functional, cell-based. Particulars: SGC-7901, 72 h. A digest of the protocol:
as §1

For a further assay, the system named is PC-3. The experiment in a line: Induction of apoptosis in human PC3 cells. Type of assay: functional, cell-based.
Assay [3] relates to SMMC-7721. Put plainly: Induction of apoptosis in human SMMC7721 cells assessed as apoptotic cells at 3.2 uM after 72 hrs by FITC-Annexin-V/7AAD/propidium iodide staining based flow cytometry relative to control. The format is functional. In a few lines:
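SMMC-7721 cells cultured overnight, then treated in triplicate with 0.2, 0.8 or 3.2 μM, vehicle, or ADM (3.2 μM) for 72 h. Stained with annexin V and PI (methods section: APC-annexin V/7-AAD) for 15 min at room temperature. Mean ± SD of three independent experiments.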

The subject of assay [4] is SMMC-7721. Put plainly: Induction of DNA double stranded breaks in human SMMC7721 cells assessed as increase in H2AX phosphorylation at S139 at 0.8 uM after 72 hrs by Western blot analysis. The format is functional, cell-based. A digest of the protocol: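 SMMC-7721 cells treated with vehicle, compound at 0.2, 0.8 or 3.2 μM, or ADM for 72 h. Lysates immunoblotted for H2AX pS139, p-p53 (Ser15), total p53 and β-actin, with ECL detection. Signals quantified by densitometry relative to β-actin, mean ± SD of three experiments.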

Activity calls are given as the source filed them. No cut-off for these calls is given here. Some results are limits rather than exact numbers.

For `Cc1ccc(Oc2c(/C=N\OCc3c(Cl)c(-c4ccc(Cl)cc4)nn3C)c(C)nn2C)cc1`, the inhibition at 25 µM with SMMC-7721 [1] stood at 80%. Further, the IC50 in the assay on SMMC-7721 [2] worked out at 5.84 µM; with HCT-116, 2.85 µM; with SGC-7901, 3.73 µM.

Turning to `Cc1nn(C)c(Oc2ccc(F)cc2)c1/C=N\OCc1c(Cl)c(-c2ccc(Cl)cc2)nn1C`, the inhibition at 25 µM in the assay with SMMC-7721 [1] was found to be 80%. The values for the IC50 with SMMC-7721 [2], in the assay with HCT-116 and with SGC-7901 were 3.23 µM, 7.25 µM and 4.43 µM, respectively.

`CCc1nn(C)c(CO/N=C\c2c(C)nn(C)c2Oc2ccccc2OC(F)(F)F)c1Cl`: the inhibition at 25 µM in the assay on SMMC-7721 [1] is < 80%.

For `CCc1nn(C)c(CO/N=C\c2c(C)nn(C)c2Oc2ccc(OC(F)(F)F)cc2)c1Cl`, the inhibition at 25 µM with SMMC-7721 [1] was < 80%.

On to `CCc1nn(C)c(CO/N=C/c2c(C)nn(C)c2Oc2ccc(Br)cc2)c1Cl`, for which the inhibition at 25 µM with SMMC-7721 [1] was < 80%.

On to `Cc1nn(C)c(Oc2ccc(F)cc2)c1/C=N\OCc1c(Cl)c(-c2ccc(F)cc2)nn1C`, for which, in the assay with SMMC-7721 [1], the inhibition at 25 µM worked out at 80%. Besides, the half-inhibitory concentration (IC50) in the assay with SMMC-7721 [2] was 6.64 µM; with HCT-116 it was 8.02 µM; with SGC-7901, 7.08 µM.

On to `CCc1nn(C)c(CO/N=C/c2c(C)nn(C)c2Oc2ccc(I)cc2)c1Cl`, for which the inhibition at 25 µM with SMMC-7721 [1] is < 80%.

The molecule `CCOC(=O)c1cc(-c2ccccc2)nn1Cc1ccc(Cl)nc1` came in with a half-inhibitory concentration (IC50) with PC-3 of 15.2 µM.

For the molecule `CCc1nn(C)c(CO/N=C/c2c(C)nn(C)c2Oc2ccc(C)cc2)c1Cl`, the inhibition at 25 µM in the assay with SMMC-7721 [1] is < 80%.

Consider `COc1ccc(Oc2c(/C=N\OCc3c(Cl)c(-c4ccc(F)cc4)nn3C)c(C)nn2C)cc1`, for which, in the assay on SMMC-7721 [1], the inhibition at 25 µM was found to be 80%. The IC50 worked out at 2.05 µM with SMMC-7721 [2], 1.18 µM in the assay with HCT-116 and 2.84 µM in the assay on SGC-7901.

On to `Cc1ccc(Oc2c(/C=N\OCc3c(Cl)c(-c4ccc(F)cc4)nn3C)c(C)nn2C)cc1`, for which the inhibition at 25 µM in the assay on SMMC-7721 [1] is 80%. Moreover, the half-maximal inhibitory concentration (IC50) with SMMC-7721 [2] amounted to 5.23 µM; in the assay on HCT-116, 2.91 µM; with SGC-7901 it was 4.62 µM.

For `CCc1nn(C)c(CO/N=C/c2c(C)nn(C)c2Oc2ccc(F)cc2)c1Cl`, in the assay on SMMC-7721 [1], the inhibition at 25 µM is < 80%.

On to `Cc1nn(C)c(Oc2ccc(Cl)cc2)c1/C=N\OCc1c(Cl)c(-c2ccc(Cl)cc2)nn1C`, for which, in the assay on SMMC-7721 [1], the inhibition at 25 µM was 80%. In addition, the IC50 is 6.82 µM in the assay on SMMC-7721 [2], 4.67 µM in the assay with HCT-116 and 7.51 µM in the assay on SGC-7901.

Consider `CCc1nn(C)c(CO/N=C\c2c(C)nn(C)c2Oc2ccc(OC)cc2)c1Cl`, for which, in the assay with SMMC-7721 [1], the inhibition at 25 µM was < 80%.

For the molecule `COc1cccc2c1C(=O)c1c(O)c3c(c(O)c1C2=O)C[C@@](O)(C(=O)CO)C[C@@H]3O[C@H]1C[C@H](N)[C@H](O)[C@H](C)O1.Cl` [DOXORUBICIN HYDROCHLORIDE], the inhibition at 25 µM in the assay with SMMC-7721 [1] was determined as 80%. For the same molecule, the IC50 amounted to 2.67 µM in the assay on SMMC-7721 [2], 2.31 µM with HCT-116 and 4.12 µM with SGC-7901. Also, in the assay on SMMC-7721 [3], the Activity came to 47.5%. The result in the assay on SMMC-7721 [4] was Active.

`Cc1nn(C)c(Oc2ccc(OC(F)(F)F)cc2)c1/C=N\OCc1c(Cl)c(-c2ccc(Cl)cc2)nn1C`: in the assay with SMMC-7721 [1], the inhibition at 25 µM worked out at 80%. For the same molecule, the IC50 with SMMC-7721 [2] was determined as 8.67 µM; with HCT-116 it was 3.02 µM; in the assay with SGC-7901, 3.22 µM.

Consider `CCc1nn(C)c(CO/N=C/c2c(C)nn(C)c2Oc2ccccc2F)c1Cl`, for which, in the assay on SMMC-7721 [1], the inhibition at 25 µM is < 80%.

For the molecule `CCc1nn(C)c(CO/N=C/c2c(C)nn(C)c2Oc2cccc(C)c2)c1Cl`, in the assay on SMMC-7721 [1], the inhibition at 25 µM is < 80%.

As for `CCc1nn(C)c(CO/N=C/c2c(C)nn(C)c2Oc2ccccc2C)c1Cl`, the inhibition at 25 µM in the assay with SMMC-7721 [1] is < 80%.

For `CCc1nn(C)c(CO/N=C/c2c(C)nn(C)c2Oc2ccc(Cl)cc2)c1Cl`, in the assay with SMMC-7721 [1], the inhibition at 25 µM was < 80%.

`CCc1nn(C)c(CO/N=C/c2c(C)nn(C)c2Oc2ccccc2Cl)c1Cl`: in the assay on SMMC-7721 [1], the inhibition at 25 µM is < 80%.

As for `Cc1nn(C)c(Oc2ccc(Br)cc2)c1/C=N\OCc1c(Cl)c(-c2ccc(Cl)cc2)nn1C`, the inhibition at 25 µM in the assay on SMMC-7721 [1] amounted to 80%. Also, the results for the IC50 in the assay with SMMC-7721 [2], in the assay on HCT-116 and in the assay with SGC-7901 were 7.13 µM, 5.91 µM and 5.96 µM, respectively.

Take `CCc1nn(C)c(CO/N=C/c2c(C)nn(C)c2Oc2cccc(Cl)c2)c1Cl`: the inhibition at 25 µM with SMMC-7721 [1] is < 80%.

Take `CCc1nn(C)c(CO/N=C/c2c(C)nn(C)c2Oc2ccccc2OC)c1Cl`: the inhibition at 25 µM with SMMC-7721 [1] was < 80%.

Take `Cc1nn(C)c(Oc2ccc(Cl)cc2)c1/C=N\OCc1c(Cl)c(-c2ccc(F)cc2)nn1C`: in the assay on SMMC-7721 [1], the inhibition at 25 µM amounted to 80%. Moreover, the half-maximal inhibitory concentration (IC50) amounted to 7.97 µM with SMMC-7721 [2], 6.03 µM in the assay with HCT-116 and 8.11 µM in the assay with SGC-7901.

For the molecule `O=c1[nH]cc(F)c(=O)[nH]1` [FLUOROURACIL], the half-maximal inhibitory concentration (IC50) in the assay with SMMC-7721 [2] worked out at 37.8 µM; with HCT-116, 29.5 µM; with SGC-7901 it was 34.4 µM.

For `Cc1nn(C)c(Oc2ccc(OC(F)(F)F)cc2)c1/C=N\OCc1c(Cl)c(-c2ccc(F)cc2)nn1C`, in the assay with SMMC-7721 [1], the inhibition at 25 µM was 80%. Further, the IC50 in the assay with SMMC-7721 [2] amounted to 5.21 µM; with HCT-116, 2.31 µM; in the assay on SGC-7901, 2.97 µM.
